The source of these data is publication PMC8669655 (ACS Infectious Diseases, 2021).

In brackets after ≈: the same amount, converted by molar mass. Entries after “also recorded” stand apart in the source; their conditions may differ. A value given as a limit tells only on which side of the number the result lay.

Data set [1] concerns E. coli BW25113. Put plainly: MIC assay. It counts as cell-based. The conditions noted are these: Escherichia coli. The gist of the method: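 Broth microdilution per CLSI in LB. Test compound serially diluted twofold from a 2× stock. Inoculum from a single blood-agar colony, grown in LB at 37 °C to OD600 0.5, diluted to 2.0 × 10^6 CFU/mL stock, then added 1:1. Plates sealed with breathable seal, incubated 20 h at 37 °C, 600 rpm. MIC read visually after brief centrifugation. Six growth and six sterility controls.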

The next data set deals with E. coli ATCC25922. In words: Checkerboard assay with rifampicin. The conditions noted are these: E. coli ATCC25922 (wild-type). It counts as cell-based, Escherichia coli. The gist of the method:
(§1)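 Broth microdilution checkerboard in LB: serial dilutions of test compound and rifampicin combined, in triplicate. Inoculum from a single blood-agar colony, grown in LB at 37 °C to OD600 0.5, diluted to 2.0 × 10^6 CFU/mL stock, 50 μL added per 100 μL well. Sealed plates incubated 20 h, 37 °C, 600 rpm shaking. OD600 read after resuspension. FICI from MICs alone and in combination; ≤0.5 taken as synergy.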

The test system of the next data set is E. coli W3110. In words: Checkerboard assay with rifampicin. The format is cell-based, Escherichia coli. The conditions noted are these: E. coli W3110 (wild-type). The gist of the method:
as §1

The test system of another data set is E. coli 552060.1. Put plainly: Checkerboard assay with rifampicin. The format is cell-based, Escherichia coli. The conditions noted are these: E. coli 552060.1 (wild-type clinical isolate). The gist of the method: as §1
The subject of data set [2] is E. coli EQASmcr-1 (EQAS 2016 412016126). Put plainly: Checkerboard assay with rifampicin. It counts as cell-based, Escherichia coli. The conditions noted are these: E. coli EQASmcr-1 (polymyxin-resistant). The gist of the method:
as §1

The test system of data set [3] is E. coli EQASmcr-2 (EQAS 2016 KP37). Put plainly: Checkerboard assay with rifampicin. Particulars: E. coli EQASmcr-2 (polymyxin-resistant). It counts as cell-based, Escherichia coli. The gist of the method:
as §1

Data set [4] relates to E. coli EQASmcr-3 (EQAS 2017 2013-SQ352). In words: Checkerboard assay with rifampicin. The format is cell-based, Escherichia coli. Particulars: E. coli EQASmcr-3 (polymyxin-resistant), listed as pentamidine (1). The gist of the method:
as §1

The next data set deals with A. baumannii ATCC17978. Put plainly: Checkerboard assay with rifampicin. It counts as cell-based, Acinetobacter baumannii. Particulars: listed as pentamidine (1). The gist of the method: as §1
A further data set has as its system K. pneumoniae ATCC13883. In words: Checkerboard assay with rifampicin. The format is cell-based, Klebsiella pneumoniae. Particulars: listed as pentamidine (1). The gist of the method: as §1
The next data set deals with P. aeruginosa ATCC27853. Put plainly: Checkerboard assay with rifampicin. It counts as cell-based, Pseudomonas aeruginosa. Particulars: listed as pentamidine (1). The gist of the method:
as §1

Data set [5] has as its system E. coli BW25113. Put plainly: OM permeabilization assay using NPN. The format is cell-based, Escherichia coli. The conditions noted are these: 60 min, relative to 100 μg/mL colistin. The gist of the method:
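Log-phase cells (overnight LB culture diluted 50×, grown to OD600 0.5) pelleted and resuspended to OD600 1.0 in 5 mM HEPES with 20 mM glucose. Test compound serially diluted in triplicate. NPN stock (0.5 mM in acetone) diluted 12.5× in buffer and added. Fluorescence read after 60 min, ex 355 nm / em 420 nm. Uptake % = (F − buffer blank)/(colistin 100 μg/mL − blank) × 100. Compound + NPN no-cell controls included.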

For the next data set, the system named is rat L6 muscle cell line. The conditions noted are these: cited from earlier work.

Compound `N=C(N)c1ccc(OCCCCCOc2ccc(C(=N)N)cc2)cc1` [compound 1, 4,4′-(Pentane-1,5-diylbis(oxy))dibenzimidamide, reference compound] came in with a minimal inhibitory concentration (MIC) in the data set on E. coli BW25113 [1] (BW25113, compound alone) of at least 200 µg/mL. For the same compound, the FICI with E. coli ATCC25922 was 0.313; in the data set with E. coli W3110 (listed as pentamidine (1)), at most 0.188; in the data set with E. coli 552060.1, 0.375; in data set [2] (listed as pentamidine (1)), at most 0.250; in data set [3], 0.375; in data set [4] it was at most 0.188. Besides, the FICI in the data set on A. baumannii ATCC17978 is at most 0.125; with K. pneumoniae ATCC13883 it was at most 0.125; in the data set on P. aeruginosa ATCC27853 it was at most 0.500.
In the case of `N=C(N)c1ccc(OCCCOc2ccc(C(=N)N)cc2)cc1` [compound 9, 4,4′-(Propane-1,3-diylbis(oxy))dibenzimidamide], the minimum inhibitory concentration (MIC) against E. coli BW25113 [1] (BW25113, compound alone) was at least 200 µg/mL.
The same measure, in the same setting: to `N=C(N)c1ccc(OCCCCCCCOc2ccc(C(=N)N)cc2)cc1` [compound 10, 4,4′-(Heptane-1,7-diylbis(oxy))dibenzimidamide] belongs 200 µg/mL (≈ 543 µM); to `N=C(N)c1ccc(OCCSCCOc2ccc(C(=N)N)cc2)cc1` [compound 15, 4,4′-((Thiobis(ethane-2,1-diyl))bis(oxy))dibenzimidamide], above 200 µg/mL.
`N=C(N)c1ccc(OCCS(=O)(=O)CCOc2ccc(C(=N)N)cc2)cc1` [compound 16, 4,4′-((Sulfonylbis(ethane-2,1-diyl))bis(oxy))dibenzimidamide] displayed a minimal inhibitory concentration (MIC) in the data set with E. coli BW25113 [1] (BW25113, compound alone) above 200 µg/mL.
`N=C(N)c1ccc(OCc2ccccc2COc2ccc(C(=N)N)cc2)cc1` [compound 21, 4,4′-((1,2-Phenylenebis(methylene))bis(oxy))dibenzimidamide] had a minimum inhibitory concentration (MIC) against E. coli BW25113 [1] (BW25113, 20 h, compound alone) above 200 µg/mL. Further, the “NPN uptake (OM disruption), in words” value in the data set with E. coli BW25113 [5] is listed as “dose-dependent increase in the fluorescent signal”.
Turning to `N=C(N)c1ccc(OCc2cccc(COc3ccc(C(=N)N)cc3)c2)cc1` [compound 22, 4,4′-((1,3-Phenylenebis(methylene))bis(oxy))dibenzimidamide], the minimum inhibitory concentration (MIC) against E. coli BW25113 [1] (BW25113, 20 h, compound alone) was above 200 µg/mL. For the same compound, the FICI in the data set on E. coli ATCC25922 is given as 0.094; with E. coli W3110, 0.313; in the data set with E. coli 552060.1, 0.250; in data set [2] it was 0.188; in data set [3], 0.313. Moreover, the “NPN uptake (OM disruption), in words” value in the data set on E. coli BW25113 [5] is given as “dose-dependent increase in the fluorescent signal; also recorded: stronger effect than PMBN”.
For the compound `N=C(N)c1cccc(OCc2ccc(COc3cccc(C(=N)N)c3)cc2)c1` [compound 23b, 3,3′-[1,4-Phenylenebis(methyleneoxy)]dibenzenecarboximidamide], the FICI with E. coli ATCC25922 was determined as 0.156.
In the case of `N=C(N)c1ccc(OCc2ccc3ccc(COc4ccc(C(=N)N)cc4)cc3c2)cc1` [compound 24, 4,4′-((Naphthalene-2,7-diylbis(methylene))bis(oxy))dibenzimidamide], the “toxicity against a rat L6 muscle cell line” value in the data set with rat L6 muscle cell line is “significant toxicity”.

One may read the MIC as the least concentration at which growth counts as inhibited. Read a high MIC as a less susceptible organism.
